Experimental data from ChEMBL document CHEMBL1128415 (J Med Chem, 1995).
Values joined by “and” are separate entries in the source; they are usually repeats but may differ in a detail not shown here. Identical values can stand only once.

Tests used:
[1] = target: T1, Angiotensin II receptor (AT-1) type-1 (Rattus norvegicus, UniProt P29089+P25095); experiment: Specific binding inhibition of [125I]AII to Angiotensin II receptor, type 1 in rat liver membrane; assay type: cell membranes
T1 sequence (P29089 whole entry): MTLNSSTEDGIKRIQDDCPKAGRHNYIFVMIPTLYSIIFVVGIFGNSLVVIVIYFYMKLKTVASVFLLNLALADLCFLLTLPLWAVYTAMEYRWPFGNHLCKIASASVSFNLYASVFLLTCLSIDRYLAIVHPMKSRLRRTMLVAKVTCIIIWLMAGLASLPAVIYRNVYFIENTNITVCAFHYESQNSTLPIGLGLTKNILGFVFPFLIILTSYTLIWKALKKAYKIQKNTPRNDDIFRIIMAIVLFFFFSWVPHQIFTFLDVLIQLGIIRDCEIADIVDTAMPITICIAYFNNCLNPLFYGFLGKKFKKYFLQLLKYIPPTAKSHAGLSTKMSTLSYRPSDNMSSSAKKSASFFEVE
T1 sequence (P25095 whole entry): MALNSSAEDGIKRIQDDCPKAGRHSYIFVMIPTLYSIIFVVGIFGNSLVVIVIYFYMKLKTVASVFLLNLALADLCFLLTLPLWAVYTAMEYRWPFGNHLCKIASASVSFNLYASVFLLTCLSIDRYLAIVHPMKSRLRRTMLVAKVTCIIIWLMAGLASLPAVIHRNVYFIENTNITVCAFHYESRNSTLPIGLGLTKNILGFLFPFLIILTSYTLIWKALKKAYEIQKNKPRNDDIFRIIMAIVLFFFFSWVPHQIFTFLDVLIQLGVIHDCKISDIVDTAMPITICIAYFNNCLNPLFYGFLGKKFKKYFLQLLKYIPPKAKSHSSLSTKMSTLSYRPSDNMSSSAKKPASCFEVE

[2] = target: T2, Angiotensin II receptor (AT-1) type-1 (Rattus norvegicus) (UniProt P29089+P25095); experiment: Inhibition of pressor response induced by infusion of angiotensin II in rats, administered perorally; assay type: functional
Procedure, shortened: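 Sprague-Dawley rats (n = 18-28) dosed by gastric tube in groups; vehicle water or water with 2 equiv NaOH; controls given water. At 50 min rats anaesthetised, pithed, ventilated, with carotid and jugular catheters. At 1 h post-dose AII 0.75 μg/kg iv given.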

[3] = target: T2, Angiotensin II receptor (AT-1) type-1 (Rattus norvegicus); experiment: Inhibition of pressor response induced by infusion of AII in rats when dose is administered intravenously; assay type: functional
Procedure, shortened: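 Normotensive Sprague-Dawley pithed rats (n = 4), BP recorded by carotid catheter. AII 0.75 μg/kg injected via jugular vein; three control responses taken. Each later AII challenge followed, by 5 min, an iv injection of antagonist at increasing doses, in water or water with 2 equiv NaOH.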

[4] = system: Rattus norvegicus; experiment: Effective dose to inhibit AII-induced pressor response in pithed rats, was determined in vivo after intraduodenal administration; conditions: read-out: ID50 (the source's name)

Row | SMILES | IC50 [1] | ID50 [2] | ID50 [3] | ED50 [4]
1 | CCCCc1nc(SC)cn1Cc1ccc(-c2ccccc2S(=O)(=O)NC(=O)NCCC)cc1 | 2.6 nM | > 10 mg/kg | 0.7 mg/kg | 
2 | CCCNC(=O)NS(=O)(=O)c1ccccc1-c1ccc(Cn2c(CCC)nc(SC)c2C(=O)O)cc1 | 0.2 nM |  |  | 
3 | CCCCc1nc(Cl)c(C(=O)O)n1Cc1ccc(-c2ccccc2S(=O)(=O)NC(=O)NCCC)cc1 | 1 nM | 3.1 mg/kg | 0.16 mg/kg | 
4 | CCCCc1nc(SC)c(C(=O)OCc2ccccc2)n1Cc1ccc(-c2ccccc2S(=O)(=O)NC(=O)NCCC)cc1 | 0.1 nM | 1.73 mg/kg | 0.2 mg/kg | 
5 | CCCCc1nc(SC)c(C(=O)NCC(=O)O)n1Cc1ccc(-c2ccccc2S(=O)(=O)NC(=O)NCCC)cc1 | 1.5 nM | 3.55 mg/kg | 0.06 mg/kg | 
6 | CCCCc1nc(SC)c(C(=O)NC(C(=O)O)C(C)CC)n1Cc1ccc(-c2ccccc2S(=O)(=O)NC(=O)NCCC)cc1 (stereo not given) | 0.3 nM | 2.11 mg/kg | 0.37 mg/kg | 
7 | CCCCc1nc(SC)c(C(=O)NC)n1Cc1ccc(-c2ccccc2S(=O)(=O)NC(=O)NCCC)cc1 | 2.1 nM | 4.86 mg/kg | 0.02 mg/kg | 
8 | CCCCc1nc(Sc2cccs2)c(C(=O)O)n1Cc1ccc(-c2ccccc2S(=O)(=O)NC(=O)NCCC)cc1 | 0.2 nM |  | 2.01 mg/kg | 
9 | CCCCc1nc(S(C)(=O)=O)c(C(=O)O)n1Cc1ccc(-c2ccccc2S(=O)(=O)NC(=O)NCCC)cc1 | 3.2 nM | > 10 mg/kg | 0.06 mg/kg | 
10 | CCCCc1nc(SC)c(C(=O)O)n1Cc1ccc(-c2ccccc2S(=O)(=O)NC(=O)OCC=C(C)C)cc1 | 1.8 nM |  |  | 
11 | CCCCc1nc(SC)c(C(=O)O)n1Cc1ccc(-c2ccccc2S(=O)(=O)NC(=O)OCC)cc1 | 0.9 nM | 0.38 mg/kg | 0.07 mg/kg | 
12 | CCCCc1nc(SC)c(C(=O)O)n1Cc1ccc(-c2ccccc2S(=O)(=O)NC(=O)NCCC)cc1 | 0.3 nM | 0.7 mg/kg and 0.4 mg/kg | 0.11 mg/kg and 0.13 mg/kg | 
13 | CCCCc1nc(SC)c(C(=O)NC(C)=O)n1Cc1ccc(-c2ccccc2S(=O)(=O)NC(=O)NCCC)cc1 | 1.7 nM | 3.01 mg/kg | 0.09 mg/kg | 
14 | CCCCc1nc(SC)c(C(=O)NCC(=O)OC)n1Cc1ccc(-c2ccccc2S(=O)(=O)NC(=O)NCCC)cc1 | 0.8 nM | 2.4 mg/kg | 0.05 mg/kg | 
15 | CCCCc1nc(SC)c(C(=O)O)n1Cc1ccc(-c2ccccc2S(=O)(=O)NC(=O)NCC)cc1 |  | 1.12 mg/kg | 0.17 mg/kg | 
16 | CCCCc1nc(SC(F)(F)F)c(C(=O)O)n1Cc1ccc(-c2ccccc2S(=O)(=O)NC(=O)NCCC)cc1 | 0.8 nM | 1.28 mg/kg | 0.11 mg/kg | 
17 | CCCCc1nc(SCCCCO)c(C(=O)O)n1Cc1ccc(-c2ccccc2S(=O)(=O)NC(=O)NCCC)cc1 | 0.4 nM | 9.81 mg/kg | 0.12 mg/kg | 
18 | CCCCc1nc(SC)c(C(=O)O)n1Cc1ccc(-c2ccccc2S(=O)(=O)NC(=O)NC)cc1 |  | 4.94 mg/kg | 0.27 mg/kg | 
19 | CCCCc1nc(SC)c(C(=O)O)n1Cc1ccc(-c2ccccc2S(=O)(=O)NC(=O)OC)cc1 | 0.9 nM | 1.54 mg/kg | 0.1 mg/kg | 
20 | CCCCNC(=O)NS(=O)(=O)c1ccccc1-c1ccc(Cn2c(CCCC)nc(SC)c2C(=O)O)cc1 |  | 0.21 mg/kg | 0.09 mg/kg | 
21 | CCCCc1nc([S+](C)[O-])c(C(=O)O)n1Cc1ccc(-c2ccccc2S(=O)(=O)NC(=O)NCCC)cc1 (stereo not given) | 3.1 nM | > 10 mg/kg | 0.14 mg/kg | 

Second part, led by results:

Row | IC50 [1] | ID50 [2] | ID50 [3] | SMILES | ED50 [4]
22 | 4.5 nM | > 10 mg/kg | 0.21 mg/kg | CCCCc1nc(SC)c(CO)n1Cc1ccc(-c2ccccc2S(=O)(=O)NC(=O)NCCC)cc1 | 
23 | 7.7 nM |  |  | CCCNC(=O)NS(=O)(=O)c1ccccc1-c1ccc(Cn2c(C3CC3)nc(SC)c2C(=O)O)cc1 | 
24 | 0.6 nM |  | 0.1 mg/kg | CCCCc1nc(SC)c(C(=O)OC(C)(C)C)n1Cc1ccc(-c2ccccc2S(=O)(=O)NC(=O)NCCC)cc1 | 
25 | 1.3 nM |  |  | CCCNC(=O)NS(=O)(=O)c1ccccc1-c1ccc(Cn2c(CC)nc(SC)c2C(=O)O)cc1 | 
26 | 0.5 nM | 0.73 mg/kg | 0.07 mg/kg | CCCCc1nc(SC(F)F)c(C(=O)O)n1Cc1ccc(-c2ccccc2S(=O)(=O)NC(=O)NCCC)cc1 | 
27 | 78 nM |  |  | CCCCc1nc(SC)c(C(=O)OCC)n1Cc1ccc(-c2ccccc2S(=O)(=O)N(C)C(=O)NCCC)cc1 | 
28 | 0.6 nM | 2.28 mg/kg | 0.8 mg/kg | CCCCc1nc(SCC(F)(F)F)c(C(=O)O)n1Cc1ccc(-c2ccccc2S(=O)(=O)NC(=O)NCCC)cc1 | 
29 | 1 nM | 2.83 mg/kg | 0.06 mg/kg | CCCCc1nc(SC)c(C(N)=O)n1Cc1ccc(-c2ccccc2S(=O)(=O)NC(=O)NCCC)cc1 | 
30 | 0.2 nM | 2.75 mg/kg |  | CCCCc1nc(SCSC)c(C(=O)O)n1Cc1ccc(-c2ccccc2S(=O)(=O)NC(=O)NCCC)cc1 | 
31 | 15 nM |  |  | CCCNC(=O)NS(=O)(=O)c1ccccc1-c1ccc(Cn2c(C)nc(SC)c2C(=O)O)cc1 | 
32 | 36 nM | > 30 mg/kg | 5.6 mg/kg | CCCCc1nc(SC)c(C(=O)O)n1Cc1ccc(-c2ccccc2S(N)(=O)=O)cc1 | 
33 | 0.09 nM |  | 0.4 mg/kg | CCCCc1nc(SC)c(C(=O)O)n1Cc1ccc(-c2ccccc2S(=O)(=O)NC(=O)c2ccccc2)cc1 | 
34 | 103 nM |  |  | CCCCc1nc(C(=O)O)c(SC)n1Cc1ccc(-c2ccccc2S(=O)(=O)NC(=O)NCCC)cc1 | 
35 | 0.2 nM | 0.43 mg/kg | 0.15 mg/kg | CCCCc1nc(SC)c(C(=O)O)n1Cc1ccc(-c2ccccc2S(=O)(=O)NC(=O)OCC(C)C)cc1 | 
36 | 0.2 nM | 0.95 mg/kg | 0.06 mg/kg | CCCCc1nc(SC)c(C(=O)O)n1Cc1ccc(-c2ccccc2S(=O)(=O)NC(=O)CCC)cc1 | 
37 | 1.1 nM |  |  | CCCCc1nc(SC)c(C(=O)O)n1Cc1ccc(-c2ccccc2S(=O)(=O)NS(=O)(=O)CC)cc1 | > 1 mg/kg

Row | IC50 [1] | ID50 [2] | ID50 [3] | SMILES | ED50 [4]
38 | 0.08 nM | 1.75 mg/kg | 0.44 mg/kg | CCCCc1nc(SC)c(C(=O)O)n1Cc1ccc(-c2ccccc2S(=O)(=O)NC(=O)Cc2ccccc2)cc1 | 
39 | 0.3 nM | > 10 mg/kg | 0.67 mg/kg | CCCCc1nc(Sc2ccccc2)c(C(=O)O)n1Cc1ccc(-c2ccccc2S(=O)(=O)NC(=O)NCCC)cc1 | 
40 | 2.1 nM |  | 1.15 mg/kg | CCCCc1nc(SC)c(C(=O)O)n1Cc1ccc(-c2ccccc2S(=O)(=O)/N=C(/S)NCCC)cc1 | 
41 | 1 nM | 2.02 mg/kg | 0.13 mg/kg | CCCCc1nc(SC)c(C(=O)O)n1Cc1ccc(-c2ccccc2S(=O)(=O)NC(C)=O)cc1 | 
42 | 0.9 nM |  |  | CCCCc1nc(SC)c(C(=O)O)n1Cc1ccc(-c2ccccc2S(=O)(=O)NC(=O)NCc2cccnc2)cc1 | 
43 | 0.8 nM |  | 1.15 mg/kg | CCCCc1nc(SC)c(C(=O)NS(=O)(=O)c2ccccc2)n1Cc1ccc(-c2ccccc2S(=O)(=O)NC(=O)NCCC)cc1 | 
44 | 0.8 nM |  | 1.45 mg/kg | CCCCc1nc(SC)c(C(=O)O)n1Cc1ccc(-c2ccccc2S(=O)(=O)NS(=O)(=O)C(F)(F)F)cc1 | 
45 | 0.2 nM | 5.74 mg/kg | 0.11 mg/kg | CCCCc1nc(SCCCO)c(C(=O)O)n1Cc1ccc(-c2ccccc2S(=O)(=O)NC(=O)NCCC)cc1 | 
46 | 0.1 nM | 0.6 mg/kg | 0.1 mg/kg | CCCCOC(=O)NS(=O)(=O)c1ccccc1-c1ccc(Cn2c(CCCC)nc(SC)c2C(=O)O)cc1 | 
47 | 0.3 nM | 5.3 mg/kg | 0.83 mg/kg | CCCCc1nc(SCC(F)(F)C(F)(F)CO)c(C(=O)O)n1Cc1ccc(-c2ccccc2S(=O)(=O)NC(=O)NCCC)cc1 | 
48 | 0.4 nM | 1.13 mg/kg | 0.08 mg/kg | CCCCc1nc(SC)c(C(=O)OCC)n1Cc1ccc(-c2ccccc2S(=O)(=O)NC(=O)NCCC)cc1 | 
49 | 4.7 nM |  |  | CCCCc1nc(SC)c(C(=O)O)n1Cc1ccc(-c2ccccc2S(=O)(=O)NC(=O)N(CC)CC)cc1 | 
50 | 1.1 nM | 0.57 mg/kg | 0.11 mg/kg | C=CCNC(=O)NS(=O)(=O)c1ccccc1-c1ccc(Cn2c(CCCC)nc(SC)c2C(=O)O)cc1 | 
51 | 0.3 nM | > 10 mg/kg | 0.6 mg/kg | CCCCc1nc(SCCCCOC(C)=O)c(C(=O)O)n1Cc1ccc(-c2ccccc2S(=O)(=O)NC(=O)NCCC)cc1 | 
52 | 114 nM |  |  | CCCCc1nc(SC)c(C(=O)O)n1Cc1ccc(-c2ccccc2C(=O)NC(=O)NCCC)cc1 | 
